≈ marks a conversion by molar mass, not a printed value.
Tests used:
HT-29 = assay: Cytotoxicity against human HT-29 cells after 24 hrs by MTT assay; assay type: functional, cell-based; details: HT-29, 24 h
Method in brief: (§1)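 Cells were grown in DMEM with 10% FBS and penicillin/streptomycin at 37 °C under 5% CO2. Seeding was 1×10^4 cells/well for A549 and MCF-7, or 1.2×10^4 cells/well for HT-29, followed by 24 h attachment. Compounds came from DMSO stocks diluted in serum-free DMEM, 0.1–1000 µg/mL, DMSO <0.5%, triplicate wells, 24 h. MTT (5 mg/mL stock in PBS) 3–4 h at 37 °C in dark; DMSO-solubilised A570. IC50 from 3 runs, mean ± S.E.M.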

A549 [1] = assay: Cytotoxicity against human A549 cells after 24 hrs by MTT assay; assay type: functional, cell-based; details: A549, 24 h; method in brief: as §1
MCF7 = assay: Cytotoxicity against human MCF7 cells after 24 hrs by MTT assay; assay type: functional, cell-based; details: MCF7, 24 h; method in brief: as §1
A549 [2] = assay: Induction of apoptosis in human A549 cells assessed as viable cells at 90 ug/mL after 16 hrs by propidium iodide/Annexin V/7-AAD staining-based flow cytometric analysis (reference value: 99.37%); assay type: functional; details: A549, 16 h, read-out: Activity
A549 [3] = assay: Induction of apoptosis in human A549 cells assessed as early apoptotic cells at 90 ug/mL after 16 hrs by propidium iodide/Annexin V/7-AAD staining-based flow cytometric analysis (reference value: 0.01%); assay type: functional
A549 [4] = assay: Induction of apoptosis in human A549 cells assessed as late apoptotic cells at 90 ug/mL after 16 hrs by propidium iodide/Annexin V/7-AAD staining-based flow cytometric analysis (reference value: 0.21%); assay type: functional
A549 [5] = assay: Induction of apoptosis in human A549 cells assessed as necrotic cells at 90 ug/mL after 16 hrs by propidium iodide/Annexin V/7-AAD staining-based flow cytometric analysis (reference value: 0.41%); assay type: functional

`Cc1ncc([N+](=O)[O-])n1CCn1cnc2ccccc21` gave an IC50 (HT-29) of 148 mg/L (≈ 546 µM), an IC50 (A549 [1]) of 219 mg/L (≈ 809 µM) and an IC50 (MCF7) of 103 mg/L (≈ 380 µM).

In the case of `Cc1ncc([N+](=O)[O-])n1CCn1ccnc1`, the IC50 (HT-29) is reported as 115 mg/L (≈ 518 µM), the IC50 (A549 [1]) is reported as 240 mg/L (≈ 1080 µM) and the IC50 (MCF7) is reported as 462 mg/L (≈ 2090 µM).

`Cc1ncc([N+](=O)[O-])n1CCCl` was tested, and the IC50 (HT-29) was 311 mg/L (≈ 1640 µM), the IC50 (A549 [1]) was 300 mg/L (≈ 1580 µM) and the IC50 (MCF7) was 480 mg/L (≈ 2530 µM).

`Cc1ncc([N+](=O)[O-])n1CCOC(=O)c1ccc(Br)cc1` was tested, and the IC50 (HT-29) was 277 mg/L (≈ 783 µM), the IC50 (A549 [1]) was 194 mg/L (≈ 548 µM) and the IC50 (MCF7) was 271 mg/L (≈ 766 µM).

For `Cc1ncc([N+](=O)[O-])n1CCOC(=O)c1ccccc1Cl`, the IC50 (HT-29) was 279 mg/L (≈ 902 µM), the IC50 (A549 [1]) was 255 mg/L (≈ 823 µM) and the IC50 (MCF7) was 380 mg/L (≈ 1230 µM).

`Cc1ccc(C(=O)OCCn2c([N+](=O)[O-])cnc2C)cc1` was tested, and the IC50 (HT-29) was 359 mg/L (≈ 1240 µM), the IC50 (A549 [1]) was 184 mg/L (≈ 636 µM) and the IC50 (MCF7) was 256 mg/L (≈ 884 µM).

With `Cc1ncc([N+](=O)[O-])n1CCOc1ccc(Cl)c(Cl)c1` the IC50 (HT-29) was 109 mg/L (≈ 344 µM), the IC50 (A549 [1]) was 77.9 mg/L (≈ 246 µM) and the IC50 (MCF7) was 69.6 mg/L (≈ 220 µM). It also gave a viability at 90 µg/mL (A549 [2]) of 6.85%, an Activity (A549 [3]) of 5.73% and an Activity (A549 [4]) of 61.15%. The Activity (A549 [5]) was 26.27%.

`Cc1ncc([N+](=O)[O-])n1CCOc1ccccc1Cl` gave an IC50 (HT-29) of 552 mg/L (≈ 1960 µM), an IC50 (A549 [1]) of 574 mg/L (≈ 2040 µM) and an IC50 (MCF7) of 378 mg/L (≈ 1340 µM).

For `Cc1cc(OCCn2c([N+](=O)[O-])cnc2C)ccc1Cl`, the IC50 (HT-29) was 159 mg/L (≈ 537 µM), the IC50 (A549 [1]) was 150 mg/L (≈ 506 µM) and the IC50 (MCF7) was 188 mg/L (≈ 635 µM).

`Cc1ncc([N+](=O)[O-])n1CCOC(=O)c1ccccc1F` showed an IC50 (HT-29) of 146 mg/L (≈ 497 µM), an IC50 (A549 [1]) of 170 mg/L (≈ 578 µM) and an IC50 (MCF7) of 262 mg/L (≈ 895 µM).

In the case of `Cc1ncc([N+](=O)[O-])n1CCOc1ccc(F)cc1`, the IC50 (HT-29) is reported as 102 mg/L (≈ 386 µM), the IC50 (A549 [1]) is reported as 129 mg/L (≈ 487 µM) and the IC50 (MCF7) is reported as 85.8 mg/L (≈ 324 µM).

Molecule `Cc1ncc([N+](=O)[O-])n1CCOc1ccc(F)c(Cl)c1` has an IC50 (HT-29) of 199 mg/L (≈ 664 µM), an IC50 (A549 [1]) of 122 mg/L (≈ 407 µM) and an IC50 (MCF7) of 110 mg/L (≈ 367 µM).

`Cc1ncc([N+](=O)[O-])n1CCOc1ccc([N+](=O)[O-])cc1` showed an IC50 (HT-29) of 116 mg/L (≈ 396 µM), an IC50 (A549 [1]) of 110 mg/L (≈ 378 µM) and an IC50 (MCF7) of 127 mg/L (≈ 433 µM).

`COc1ccccc1C(=O)OCCn1c([N+](=O)[O-])cnc1C` gave an IC50 (HT-29) of 283 mg/L (≈ 926 µM), an IC50 (A549 [1]) of 289 mg/L (≈ 947 µM) and an IC50 (MCF7) of 447 mg/L (≈ 1460 µM).

`Cc1ncc([N+](=O)[O-])n1CCOc1ccccc1[N+](=O)[O-]` was tested, and the IC50 (HT-29) was 581 mg/L (≈ 1990 µM), the IC50 (A549 [1]) was 573 mg/L (≈ 1960 µM) and the IC50 (MCF7) was 583 mg/L (≈ 1990 µM).

Molecule `COc1cccc(C(=O)OCCn2c([N+](=O)[O-])cnc2C)c1` has an IC50 (HT-29) of 293 mg/L (≈ 960 µM), an IC50 (A549 [1]) of 281 mg/L (≈ 921 µM) and an IC50 (MCF7) of 428 mg/L (≈ 1400 µM).

With `Cc1ncc([N+](=O)[O-])n1CCOC(=O)c1ccco1` the IC50 (HT-29) was 287 mg/L (≈ 1080 µM), the IC50 (A549 [1]) was 167 mg/L (≈ 631 µM) and the IC50 (MCF7) was 207 mg/L (≈ 779 µM).

`Cc1ncc([N+](=O)[O-])n1CCOc1ccc(C#N)cc1` was tested, and the IC50 (HT-29) was 76.8 mg/L (≈ 282 µM), the IC50 (A549 [1]) was 79.8 mg/L (≈ 293 µM) and the IC50 (MCF7) was 83.2 mg/L (≈ 306 µM). The viability at 90 µg/mL (A549 [2]) was 57.1%, the Activity (A549 [3]) was 11.72% and the Activity (A549 [4]) was 21.24%. For the same molecule, the Activity (A549 [5]) was 9.96%.

With `Cc1ncc([N+](=O)[O-])n1CCOc1cccc([N+](=O)[O-])c1` the IC50 (HT-29) was 112 mg/L (≈ 383 µM), the IC50 (A549 [1]) was 108 mg/L (≈ 371 µM) and the IC50 (MCF7) was 71.7 mg/L (≈ 245 µM).

Work on `Cc1ncc([N+](=O)[O-])n1CCOc1ccccc1` yielded an IC50 (HT-29) of 134 mg/L (≈ 543 µM), an IC50 (A549 [1]) of 107 mg/L (≈ 435 µM) and an IC50 (MCF7) of 106 mg/L (≈ 430 µM).

In the case of `Cc1ncc([N+](=O)[O-])n1CCn1nnc2ccccc21`, the IC50 (HT-29) is reported as 538 mg/L (≈ 1980 µM), the IC50 (A549 [1]) is reported as 701 mg/L (≈ 2580 µM) and the IC50 (MCF7) is reported as 384 mg/L (≈ 1410 µM).

In the case of `Cc1nccn1CCn1c([N+](=O)[O-])cnc1C`, the IC50 (HT-29) is reported as 142 mg/L (≈ 604 µM), the IC50 (A549 [1]) is reported as 195 mg/L (≈ 831 µM) and the IC50 (MCF7) is reported as 157 mg/L (≈ 668 µM).

`Cc1ncc([N+](=O)[O-])n1CCOc1ccc2ccccc2c1` was tested, and the IC50 (HT-29) was 94.8 mg/L (≈ 319 µM), the IC50 (A549 [1]) was 96.1 mg/L (≈ 323 µM) and the IC50 (MCF7) was 64.9 mg/L (≈ 218 µM). It also gave a viability at 90 µg/mL (A549 [2]) of 47.6%, an Activity (A549 [3]) of 10.13% and an Activity (A549 [4]) of 29.33%. The Activity (A549 [5]) was 12.96%.

Work on `Cc1cc(OCCn2c([N+](=O)[O-])cnc2C)ccc1F` yielded an IC50 (HT-29) of 140 mg/L (≈ 503 µM), an IC50 (A549 [1]) of 226 mg/L (≈ 808 µM) and an IC50 (MCF7) of 116 mg/L (≈ 415 µM).

Molecule `Cc1ccc(S(=O)(=O)OCCn2c([N+](=O)[O-])cnc2C)cc1` has an IC50 (HT-29) of 328 mg/L (≈ 1010 µM), an IC50 (A549 [1]) of 196 mg/L (≈ 603 µM) and an IC50 (MCF7) of 160 mg/L (≈ 491 µM).

With `CN(Cc1cnc2nc(N)nc(N)c2n1)c1ccc(C(=O)N[C@@H](CCC(=O)O)C(=O)O)cc1` [METHOTREXATE] the IC50 (HT-29) was 47.8 mg/L (≈ 105 µM), the IC50 (A549 [1]) was 39.3 mg/L (≈ 86.5 µM) and the IC50 (MCF7) was 31.5 mg/L (≈ 69.3 µM).

In the case of `Cc1ncc([N+](=O)[O-])n1CCOC(=O)c1ccccc1` [METRONIDAZOLE BENZOATE], the IC50 (HT-29) is reported as 288 mg/L (≈ 1050 µM), the IC50 (A549 [1]) is reported as 281 mg/L (≈ 1020 µM) and the IC50 (MCF7) is reported as 245 mg/L (≈ 889 µM).

Molecule `Cc1ncc([N+](=O)[O-])n1CCO` [METRONIDAZOLE] has an IC50 (HT-29) of 278 mg/L (≈ 1620 µM), an IC50 (A549 [1]) of 224 mg/L (≈ 1310 µM) and an IC50 (MCF7) of 348 mg/L (≈ 2030 µM).

Reference: ChEMBL document CHEMBL4308910, “Metronidazole aryloxy, carboxy and azole derivatives: Synthesis, anti-tumor activity, QSAR, molecular docking and dynamics studies” (Bioorg Med Chem, 2019)
